Test results taken from ChEMBL document CHEMBL1138814, “Synthesis, antiviral activity, and mode of action of some 3-substituted 2,5,6-trichloroindole 2'- and 5'-deoxyribonucleosides” (J Med Chem, 2004).

Key:
HFF [1] = assay: Cytotoxicity produced in stationary HFF cells was determined by microscopic inspection of uninfected cells; assay type: functional, cell-based; details: Homo sapiens
Method in brief: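 Cytotoxicity was scored visually by microscopy on stationary HFF cells not affected by virus, at the time of HCMV plaque enumeration, in duplicate wells. IC50 came from linear regression of percent inhibition against log concentration.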

HFF [2] = assay: Inhibitory concentration required against human cytomegalovirus (HCMV) expressed in HFF cells was determined by plaque reduction assay; assay type: functional, cell-based
Method in brief: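 HCMV Towne strain at about 100 pfu/cm² was adsorbed onto HFF monolayers. Compounds from 10 mg/mL DMSO stocks were diluted in growth medium and added at four to eight concentrations in duplicate wells. After 7–10 days at 37 °C, cells were fixed and stained with crystal violet and plaques counted microscopically. Percent plaque reduction versus no drug was regressed against log concentration to give IC50.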

[3] = Cytotoxicity against KB cells was determined by crystal violet staining and spectrophotometric quantitation of dye eluted from stained cells; assay type: functional, cell-based; details: Homo sapiens
Method in brief: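 KB cells were seeded at 3000–5000 per well and incubated overnight. Compound was added at six to eight concentrations for 48 h at 37 °C in CO2, covering two population doublings. Cells were fixed in 95% ethanol and stained with 0.1% crystal violet, and the dye was eluted with acidified ethanol and read at 570 nm. IC50 came from regression of percent inhibition against log concentration.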

[4] = Inhibitory concentration required against herpes simplex virus type-1 (HSV-1) expressed in BSC-1 cells was determined by ELISA assay; assay type: functional, cell-based, Cercopithecidae
Method in brief: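 BSC-1 cells (10 000/well, MEM(E) with 10% calf serum) were incubated overnight. Drug (quadruplicate) and HSV-1 at 100 pfu/well were then added, followed by 3 days at 37 °C. Plates were blocked and probed with HRP-conjugated rabbit anti-HSV-1 antibody, developed with TMB and stopped with H2SO4, with absorbance read at 450 and 570 nm. Percent absorbance reduction versus no drug was regressed against log concentration to give IC50.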

HFF [5] = assay: Inhibitory concentration required against human cytomegalovirus (HCMV) r56 strain (UL56 mutant gene) expressed in HFF cells was determined by plaque reduction assay; assay type: functional, cell-based
Method in brief: (§1)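 HFF monolayers in 24-well dishes were infected with about 100 pfu HCMV per cm² (wild type Towne; mutant strains carry UL56, UL89 or UL56 + UL89 mutations). After adsorption, drug from 10 mg/mL DMSO stock was diluted in medium and added at four to eight concentrations in duplicate wells. Cells were held 7–10 days at 37 °C, then crystal-violet stained and plaques counted against no-drug controls. IC50 came from linear regression of % inhibition versus log10 concentration, averaged over two experiments.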

HFF [6] = assay: Inhibitory concentration required against human cytomegalovirus (HCMV) C4 strain (UL56 + UL89 mutant gene) expressed in HFF cells was determined by plaque reduction assay; assay type: functional, cell-based; method in brief: as §1
HFF [7] = assay: Inhibitory concentration required against human cytomegalovirus (HCMV) D10 strain (UL89 mutant gene) expressed in HFF cells was determined by plaque reduction assay; assay type: functional, cell-based; method in brief: as §1
HFF [8] = assay: Inhibitory concentration required against human cytomegalovirus (HCMV) wild type expressed in HFF cells was determined by plaque reduction assay; assay type: functional, cell-based; method in brief: as §1

For OC[C@H]1O[C@@H](n2c(Cl)nc3cc(Cl)c(Cl)cc32)C[C@@H]1O, the IC50 (HFF [1]) was greater than 100 µM and the IC50 (HFF [2]) was 20 µM.
With OC[C@H]1O[C@@H](n2c(Cl)c(-c3ccco3)c3cc(Cl)c(Cl)cc32)C[C@@H]1O the IC50 [3] was 50 µM, the IC50 (HFF [1]) was 3.2 µM and the IC50 [4] was 20 µM. It also gave an IC50 (HFF [2]) of 3.6 µM.
Compound OC[C@H]1O[C@@H](n2c(Cl)c(-c3ccsc3)c3cc(Cl)c(Cl)cc32)C[C@@H]1O has an IC50 [3] of 50 µM, an IC50 (HFF [1]) of 32 µM and an IC50 [4] of 20 µM. For the same compound, the IC50 (HFF [2]) was 38 µM.
With COc1c(C#N)c2cc(Cl)c(Cl)cc2n1[C@H]1C[C@H](O)[C@@H](CO)O1 the IC50 [3] was greater than 100 µM, the IC50 (HFF [1]) was greater than 100 µM and the IC50 [4] was 90 µM. For the same compound, the IC50 (HFF [2]) was 68 µM.
For COc1c(C=O)c2cc(Cl)c(Cl)cc2n1[C@H]1C[C@H](O)[C@@H](CO)O1, the IC50 [3] was 20 µM, the IC50 (HFF [1]) was 100 µM and the IC50 [4] was greater than 100 µM. For the same compound, the IC50 (HFF [2]) was greater than 100 µM.
Compound CC(=O)c1c(Cl)n([C@H]2C[C@H](O)[C@@H](CO)O2)c2cc(Cl)c(Cl)cc12 has an IC50 [3] of 400 µM, an IC50 (HFF [5]) of 1.8 µM and an IC50 (HFF [6]) of 2.1 µM. It also gave an IC50 (HFF [1]) greater than 100 µM, an IC50 (HFF [7]) of 0.76 µM and an IC50 [4] of 8 µM. For the same compound, the IC50 (HFF [2]) was 0.3 µM and the IC50 (HFF [8]) was 0.22 µM.
Compound N#Cc1c(Cl)n([C@H]2C[C@H](O)[C@@H](CO)O2)c2cc(Cl)c(Cl)cc12 has an IC50 [3] of 60 µM, an IC50 (HFF [1]) of 32 µM and an IC50 [4] of 35 µM. It also gave an IC50 (HFF [2]) of 0.3 µM.
Work on CC(=O)c1c(Br)n([C@H]2C[C@H](O)[C@@H](CO)O2)c2cc(Cl)c(Cl)cc12 yielded an IC50 [3] greater than 100 µM, an IC50 (HFF [1]) greater than 100 µM and an IC50 [4] greater than 100 µM. The IC50 (HFF [2]) was 0.34 µM.
Work on OC[C@H]1O[C@@H](n2c(Br)nc3cc(Cl)c(Cl)cc32)C(O)[C@@H]1O (single isomer, unassigned) yielded an IC50 [3] greater than 100 µM, an IC50 (HFF [5]) of 6.7 µM and an IC50 (HFF [6]) of 29 µM. It also gave an IC50 (HFF [7]) of 12 µM, an IC50 [4] of 130 µM and an IC50 (HFF [8]) of 0.99 µM.
Compound OC[C@H]1O[C@@H](n2c(Cl)nc3cc(Cl)c(Cl)cc32)C(O)[C@@H]1O (single isomer, unassigned) has an IC50 [3] of 210 µM and an IC50 [4] of 102 µM.
N#Cc1c(Cl)n(C2O[C@H](CO)[C@@H](O)C2O)c2cc(Cl)c(Cl)cc12 (single isomer, unassigned) showed an IC50 [3] of 35 µM and an IC50 [4] greater than 100 µM.
For N#Cc1c(Cl)n(C2O[C@H](CN=[N+]=[N-])[C@@H](O)C2O)c2cc(Cl)c(Cl)cc12 (single isomer, unassigned), the IC50 [3] was 60 µM, the IC50 (HFF [1]) was greater than 100 µM and the IC50 [4] was 15 µM. The IC50 (HFF [2]) was 3 µM.
O=Cc1c(Cl)n(C2O[C@H](CO)[C@@H](O)C2O)c2cc(Cl)c(Cl)cc12 (single isomer, unassigned) showed an IC50 [3] of 45 µM, an IC50 (HFF [5]) of 1.8 µM and an IC50 (HFF [6]) of 4.8 µM. The IC50 (HFF [7]) was 0.88 µM, the IC50 [4] was 40 µM and the IC50 (HFF [8]) was 0.46 µM.
For CC(=O)c1c(Cl)n(C2O[C@H](CO)[C@@H](O)C2O)c2cc(Cl)c(Cl)cc12 (single isomer, unassigned), the IC50 (HFF [5]) was 1.2 µM, the IC50 (HFF [6]) was 6.2 µM and the IC50 (HFF [7]) was 0.72 µM. The IC50 (HFF [8]) was 0.26 µM.
With C[C@H]1OC(n2c(Cl)nc3cc(Cl)c(Cl)cc32)C(O)[C@@H]1O (single isomer, unassigned) the IC50 (HFF [1]) was 100 µM and the IC50 (HFF [2]) was 0.36 µM.
CC(=O)OC[C@H]1OC(n2c(Cl)c(C=O)c3cc(Cl)c(Cl)cc32)C(O)[C@@H]1O (single isomer, unassigned) gave an IC50 (HFF [5]) of 1.6 µM, an IC50 (HFF [6]) of 3.3 µM and an IC50 (HFF [7]) of 0.88 µM. It also gave an IC50 (HFF [8]) of 0.22 µM.
In the case of C[C@H]1OC(n2c(Cl)c(C=O)c3cc(Cl)c(Cl)cc32)C(O)[C@@H]1O (single isomer, unassigned), the IC50 [3] is reported as 25 µM, the IC50 (HFF [1]) is reported as 32 µM and the IC50 [4] is reported as 20 µM. For the same compound, the IC50 (HFF [2]) was 0.3 µM.
[N-]=[N+]=NC[C@H]1OC(n2c(Cl)c(C=O)c3cc(Cl)c(Cl)cc32)C(O)[C@@H]1O (single isomer, unassigned) gave an IC50 [3] of 25 µM, an IC50 (HFF [1]) of 32 µM and an IC50 [4] of 10 µM. For the same compound, the IC50 (HFF [2]) was 0.32 µM.
In the case of C[C@H]1OC(n2c(Cl)c(C#N)c3cc(Cl)c(Cl)cc32)C(O)[C@@H]1O (single isomer, unassigned), the IC50 [3] is reported as 40 µM, the IC50 (HFF [1]) is reported as 32 µM and the IC50 [4] is reported as 32 µM. It also gave an IC50 (HFF [2]) of 0.19 µM.
N#Cc1c(Cl)n(C2O[C@H](CF)[C@@H](O)C2O)c2cc(Cl)c(Cl)cc12 (single isomer, unassigned) showed an IC50 [3] of 50 µM, an IC50 (HFF [1]) of 32 µM and an IC50 [4] of 40 µM. For the same compound, the IC50 (HFF [2]) was 2.7 µM.
O=Cc1c(Cl)n(C2O[C@H](CF)[C@@H](O)C2O)c2cc(Cl)c(Cl)cc12 (single isomer, unassigned) showed an IC50 [3] of 20 µM, an IC50 (HFF [1]) of 32 µM and an IC50 [4] of 20 µM. It also gave an IC50 (HFF [2]) of 0.6 µM.
Nc1nc2c(ncn2COC(CO)CO)c(=O)[nH]1 [GANCICLOVIR] gave an IC50 [3] greater than 100 µM, an IC50 (HFF [5]) of 1.2 µM and an IC50 (HFF [6]) of 2.5 µM. For the same compound, the IC50 (HFF [1]) was greater than 100 µM, the IC50 (HFF [7]) was 1.2 µM and the IC50 [4] was 3.5 µM. The IC50 (HFF [8]) was 1.2 µM.
